This is an account of results in ChEMBL document CHEMBL3112440, “Design, synthesis, and SAR of a series of activated protein C (APC) inhibitors with selectivity against thrombin for the treatment of haemophilia” (Bioorg Med Chem Lett, 2014).

Molecules are shown by their SMILES. The source made the active and inactive calls. The rule behind the calls is not given here.

Data set [1] has as its target T1, Prothrombin (Homo sapiens, UniProt P00734). The experiment in a line: Inhibition of human thrombin using S-2366 as substrate preincubated for 300 seconds followed by substrate addition measured after 40 mins by spectrophotometric analysis.
The target in data set [2] is T2, Vitamin K-dependent protein C (Homo sapiens, UniProt P04070). The experiment in a line: Competitive inhibition of human APC using S-2366 as substrate. In a few lines:
(§1)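 Ki values were calculated from the IC50 values measured in the enzyme screening assays.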

In data set [3] the target is T1, Prothrombin. As to the kind of experiment: Competitive inhibition of human thrombin using S-2366 as substrate. The essentials: as §1
Another data set is filed under the species Homo sapiens. The experiment in a line: Selectivity ratio of IC50 for human thrombin to IC50 for human APC.
In data set [4] the target is T2, Vitamin K-dependent protein C. As to the kind of experiment: Inhibition of human APC using S-2366 as substrate preincubated for 300 seconds followed by substrate addition measured after 40 mins by spectrophotometric analysis.
Data set [5] in a line: Lipophilicity, log D of the compound at pH 7.4 by chromatographic method. The settings on record: buffer. Format: physicochemical.
Data set [6] concerns the target T3, Coagulation factor XI (Homo sapiens, UniProt P03951). The experiment in a line: Competitive inhibition of human coagulation factor 11a using S-2366 as substrate. In a few lines:
as §1

Data set [7] addresses T3, Coagulation factor XI. As to the kind of experiment: Inhibition of human coagulation factor 11a using S-2366 as substrate preincubated for 300 seconds followed by substrate addition measured after 40 mins by spectrophotometric analysis.
The target in data set [8] is T4, Coagulation factor X (Homo sapiens, UniProt P00742). As to the kind of experiment: Inhibition of human coagulation factor 10a using S-2765 as substrate preincubated for 300 seconds followed by substrate addition measured after 40 mins by spectrophotometric analysis.
Data set [9] deals with T5, Coagulation factor VII (Homo sapiens, UniProt P08709).
T5 sequence (P08709 whole entry): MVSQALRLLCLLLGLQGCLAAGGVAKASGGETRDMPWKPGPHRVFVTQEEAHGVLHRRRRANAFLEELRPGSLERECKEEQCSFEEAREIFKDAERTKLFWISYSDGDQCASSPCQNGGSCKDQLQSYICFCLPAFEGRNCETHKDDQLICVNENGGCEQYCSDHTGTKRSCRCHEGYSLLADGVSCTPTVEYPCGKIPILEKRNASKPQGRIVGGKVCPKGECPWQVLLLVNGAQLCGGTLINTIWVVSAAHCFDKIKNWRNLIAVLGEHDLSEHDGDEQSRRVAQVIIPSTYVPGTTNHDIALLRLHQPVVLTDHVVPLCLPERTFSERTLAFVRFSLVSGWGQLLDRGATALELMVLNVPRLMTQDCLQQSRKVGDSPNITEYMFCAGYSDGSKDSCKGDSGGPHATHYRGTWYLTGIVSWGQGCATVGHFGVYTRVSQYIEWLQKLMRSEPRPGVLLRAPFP
The experiment in a line: Inhibition of human coagulation factor 7a using spectrozyme as substrate preincubated for 300 seconds followed by substrate addition measured after 40 mins by spectrophotometric analysis in presence of tissue factor.

For data set [10], the target named is T4, Coagulation factor X. As to the kind of experiment: Competitive inhibition of human coagulation factor 10a using S-2765 as substrate. In a few lines:
as §1

The subject of data set [11] is Plasma. As to the kind of experiment: Antifibrinolytic activity in human citrated plasma assessed as prolongation of clot-lysis time at 28 uM by spectrophotometric analysis. Format: functional, cell-free. In a few lines:
(§2)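 Citrated plasma from healthy volunteers. Tissue plasminogen activator was added to start plasmin generation, and clot-lysis time was recorded with test compound present (n = 2).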

Data set [12] deals with T5, Coagulation factor VII. As to the kind of experiment: Competitive inhibition of human coagulation factor 7a using spectrozyme as substrate. In a few lines: as §1
Data set [13] deals with Coagulation factor IX (Homo sapiens) (UniProt P00740). The experiment in a line: Inhibition of coagulation factor 9a (unknown origin)-mediated hydrolysis of Z-D-Arg-Gly-Arg-pNA at 100 uM relative to control.
The subject of data set [14] is Plasma. As to the kind of experiment: Antifibrinolytic activity in human citrated plasma assessed as prolongation of clot-lysis time at 101 uM by spectrophotometric analysis. In kind it is functional, cell-free. The essentials: as §2

Regarding `N=C(N)c1ccc(CNC(=O)[C@H](Cc2cccc3ccccc23)NC(=O)[C@@H](CC2CCCCC2)NCC(=O)O)cc1`, the IC50 on Prothrombin [1] turned out to be 12 µM; in data set [4] it was 1.1 µM. Besides, the results for the Ki (in data set [2]; on Prothrombin [3]) were 0.3 µM and 6 µM, respectively. In the data set filed under Homo sapiens, the Ratio IC50 was found to be 11. Further, the chromatographic logD in [5] stood at 1.97.

Take `N=C(N)c1ccc(CNC(=O)C(CCC2CCNCC2)NC(=O)[C@@H](NCC(=O)O)C2CCCCC2)cc1` (mixture of isomers): the IC50 (at Prothrombin [1]; in data set [4]) was over 44 µM each time. Besides, in the data set listed under Homo sapiens, the Ratio IC50 was found to be 1.

Take `N=C(N)c1ccc(CNC(=O)[C@@H](CC2CCCN2)NC(=O)[C@@H](CC2CCCCC2)NCC(=O)O)cc1` (mixture of isomers): the IC50 (against Prothrombin [1]; in data set [4]) was over 44 µM in each case. The Ratio IC50 in the data set listed under Homo sapiens is 1.

For the molecule `N=C(N)c1ccc(CNC(=O)[C@@H](NC(=O)[C@@H](CC2CCCCC2)NCC(=O)O)C2CCNCC2)cc1`, the IC50 is 26 µM at Prothrombin [1], 3.1 µM in data set [4] and over 44 µM against Coagulation factor XI [7]. Also, the Ki in [2] is 0.9 µM; at Prothrombin [3] it was 14 µM; on Coagulation factor XI [6], over 19 µM. In the data set filed under Homo sapiens, the Ratio IC50 came to 8.4.

For the molecule `N=C(N)c1ccc(CNC(=O)[C@@H]2CCN2C(=O)[C@H](NCC(=O)O)C2CCCCC2)cc1`, the IC50 is 21 µM at Coagulation factor X [8], 1.3 µM in [4], 20 µM against Coagulation factor XI [7] and 3.3 µM on Coagulation factor VII [9].

On to `N=C(N)c1ccc(CNC(=O)C(Cc2ccc(CN)cc2)NC(=O)[C@@H](CC2CCCCC2)NCC(=O)O)cc1` (mixture of isomers), for which the IC50 against Prothrombin [1] was determined as 3.7 µM; at Coagulation factor X [8], 42 µM; in data set [4] it was 1.1 µM; against Coagulation factor XI [7], 43 µM. The Ki amounted to 14 µM on Coagulation factor X [10], 0.3 µM in [2], 2 µM at Prothrombin [3] and 19 µM on Coagulation factor XI [6]. The Ratio IC50 in the data set filed under Homo sapiens was determined as 3.3.

In the case of `N=C(N)NCCC[C@H](NC(=O)[C@@H](CC1CCCCC1)NCCC(=O)O)C(=O)NCc1ccc(C(=N)N)cc1`, the IC50 at Prothrombin [1] was 5.2 µM; in data set [4], 2.8 µM; against Coagulation factor XI [7], over 44 µM. Moreover, the results for the Ki (in data set [2]; at Prothrombin [3]; on Coagulation factor XI [6]) were 0.8 µM, 3 µM and over 19 µM, respectively. In addition, the Ratio IC50 in the data set filed under Homo sapiens amounted to 1.8.

For the molecule `N=C(N)c1ccc(CNC(=O)C(CCC2CCNCC2)NC(=O)[C@H](N)CC2CCCCC2)cc1` (mixture of isomers), the values for the IC50 (on Prothrombin [1]; in data set [4]) were 28 µM and 3.1 µM, respectively. The Ki in data set [2] amounted to 0.9 µM; at Prothrombin [3], 15 µM. In the data set filed under Homo sapiens, the Ratio IC50 worked out at 8.9.

As for `N=C(N)c1ccc(CNC(=O)[C@H](Cc2ccccc2)NC(=O)[C@@H](CC2CCCCC2)NCC(=O)O)cc1`, the IC50 was determined as 6.1 µM on Prothrombin [1] and 0.67 µM in [4]. Besides, the Ki in [2] is 0.2 µM; on Prothrombin [3] it was 3 µM. For the same molecule, in the data set filed under Homo sapiens, the Ratio IC50 amounted to 9.1.

Turning to `N=C(N)c1ccc(CNC(=O)C(CC2CCNCC2)NC(=O)[C@@H](CC2CCCCC2)NCC(=O)O)cc1` (mixture of isomers), the values for the IC50 (against Prothrombin [1]; in [4]) were 12 µM and 1.3 µM, respectively. Also, the Ki in data set [2] is 0.4 µM; at Prothrombin [3], 6 µM. In the data set filed under Homo sapiens, the Ratio IC50 came out at 9.1.

For `N=C(N)NCCC[C@H](NC(=O)[C@@H](CC1CCCCC1)NCC(=O)O)C(=O)NCc1ccc(C(=N)N)cc1`, the IC50 on Prothrombin [1] turned out to be 1.3 µM; in data set [4], 0.47 µM. Besides, the Ki is 0.1 µM in data set [2] and 1 µM at Prothrombin [3]. Moreover, in the data set filed under Homo sapiens, the Ratio IC50 was 2.8.

As for `N=C(N)c1ccc(CNC(=O)[C@H](Cc2ccc3ccccc3c2)NC(=O)[C@@H](CC2CCCCC2)NCC(=O)O)cc1`, the IC50 turned out to be 5.2 µM against Prothrombin [1] and 0.98 µM in data set [4]. The Ki stood at 0.3 µM in data set [2] and 3 µM at Prothrombin [3]. Also, the Ratio IC50 in the data set listed under Homo sapiens is 5.3.

Consider `N=C(N)c1ccc(CNC(=O)[C@H](Cc2ccc(O)cc2)NC(=O)[C@@H](CC2CCCCC2)NCC(=O)O)cc1`, for which the IC50 was determined as 3.9 µM at Prothrombin [1], 23 µM at Coagulation factor X [8], 0.26 µM in [4] and 1.9 µM on Coagulation factor XI [7]. The Ki is 8 µM on Coagulation factor X [10], 0.1 µM in [2], 2 µM at Prothrombin [3] and 0.8 µM at Coagulation factor XI [6]. Moreover, the Ratio IC50 in the data set filed under Homo sapiens was determined as 15. Moreover, the chromatographic logD in data set [5] was found to be 0.02.

On to `N=C(N)NCCC[C@H](NC(=O)[C@H](N)C1CCCCC1)C(=O)NCc1ccc(C(=N)N)cc1`, for which the IC50 against Prothrombin [1] came to 1.9 µM; in [4] it was 1.6 µM. For the same molecule, the Ki is 0.5 µM in [2] and 1 µM on Prothrombin [3]. Besides, in the data set listed under Homo sapiens, the Ratio IC50 is 1.2.

As for `N=C(N)c1ccc(CNC(=O)[C@H](CC2CCCN2)NC(=O)[C@@H](CC2CCCCC2)NCC(=O)O)cc1` (mixture of isomers), the concentration for half-maximal inhibition (IC50) worked out at 7 µM against Prothrombin [1] and 5.6 µM in data set [4]. Besides, the Ki in data set [2] is 1.6 µM; at Prothrombin [3], 4 µM. Further, the Ratio IC50 in the data set listed under Homo sapiens was determined as 1.3.

Turning to `N=C(N)c1ccc(CNC(=O)C(CCC2CCNCC2)NC(=O)[C@@H](CC2CCCCC2)NCC(=O)O)cc1` (mixture of isomers), the outcome with Plasma [11] was Active. For the same molecule, the IC50 was 22 µM on Prothrombin [1]; over 130 µM against Coagulation factor X [8]; 0.92 µM in data set [4]; over 44 µM against Coagulation factor XI [7]; over 133 µM at Coagulation factor VII [9]. Also, the Ki at Coagulation factor X [10] is over 43 µM; in data set [2] it was 0.3 µM; at Prothrombin [3] it was 12 µM; at Coagulation factor XI [6], over 19 µM; at Coagulation factor VII [12] it was over 100 µM. For the same molecule, in the data set listed under Homo sapiens, the Ratio IC50 came out at 23. Besides, the inhibition result in [13] is “inactive”. The same molecule gave a chromatographic logD in data set [5] of under 0.

Regarding `N#Cc1ccc(CC(NC(=O)[C@@H](CC2CCCCC2)NCC(=O)O)C(=O)NCc2ccc(C(=N)N)cc2)cc1` (mixture of isomers), the IC50 (on Prothrombin [1]; in [4]) was 3.8 µM throughout. The Ki in data set [2] is 1.1 µM; at Prothrombin [3], 2 µM. Moreover, in the data set filed under Homo sapiens, the Ratio IC50 worked out at 5.4.

As to `N=C(N)c1ccc(CNC(=O)C2(NC(=O)[C@H](NCC(=O)O)C3CCCCC3)Cc3ccccc3C2)cc1`, the IC50 on Prothrombin [1] is 36 µM; at Coagulation factor X [8], 48 µM; in [4], 1.7 µM; against Coagulation factor XI [7] it was over 44 µM; at Coagulation factor VII [9], 8.9 µM. In addition, the Ki on Coagulation factor X [10] was 16 µM; in data set [2], 0.5 µM; on Prothrombin [3], 19 µM; on Coagulation factor XI [6], over 19 µM; on Coagulation factor VII [12], 7 µM. Further, in the data set filed under Homo sapiens, the Ratio IC50 stood at 21. The result in the data set with Plasma [14] was Active. This molecule yielded an inhibition in data set [13] of 40%. The chromatographic logD in [5] stood at 0.93.

Take `N=C(N)c1ccc(CNC(=O)[C@H](Cc2ccc(N)cc2)NC(=O)[C@@H](CC2CCCCC2)NCC(=O)O)cc1`: the IC50 on Prothrombin [1] is 0.9 µM; on Coagulation factor X [8] it was over 44 µM; in data set [4], 0.13 µM; against Coagulation factor XI [7] it was 0.58 µM. For the same molecule, the Ki is over 15 µM on Coagulation factor X [10], 0.04 µM in data set [2], 0.5 µM at Prothrombin [3] and 0.3 µM on Coagulation factor XI [6]. For the same molecule, the Ratio IC50 in the data set filed under Homo sapiens amounted to 6.9.

A word on the IC50: it is the concentration at which inhibition is half-maximal. One may read the Ki as a dissociation constant, usually derived from enzyme kinetics or from competition with a known ligand. Read a low Ki as tighter binding. Broadly, the chromatographic logD is lipophilicity estimated from chromatographic retention. High values mean a more lipophilic compound, low ones a more hydrophilic compound. What is called inhibition is the change of the read-out against control, counted positive when it falls.
